Common to all, as to type: functional
Assay [1] has as its system Candida albicans. Briefly: Antifungal activity against Candida albicans CA137 after 48 hrs by broth microdilution method. The note with it: CA137, 48 h. Summed up: (§1)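 CLSI M27-A2 broth microdilution of clinical isolates in RPMI 1640 buffered to pH 7.0 with 0.165 M MOPS. Final inoculum 0.5 x 10^3 to 2.5 x 10^3 cells/ml, incubated 35°C for 48 h. Growth read as OD490 with background subtracted. MIC taken as the lowest drug concentration giving 80% growth reduction versus drug-free control. Run in triplicate.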

The test system of assay [2] is Candida albicans. Description: Antifungal activity against Candida albicans CA135 after 48 hrs by broth microdilution method. As to conditions: CA135, 48 h. Summed up:
as §1

Assay [3] has as its system Candida albicans. Briefly: Antifungal activity against Candida albicans CA10 after 48 hrs by broth microdilution method. The note with it: CA10, 48 h. The method in brief:
as §1

In assay [4] the test system is Candida albicans. Briefly: Antifungal activity against Candida albicans CA132 after 48 hrs by broth microdilution method. The note with it: CA132, 48 h. The method in brief: as §1
Assay [5] relates to Candida albicans. Briefly: Antifungal activity against Candida albicans CA4 after 48 hrs by broth microdilution method. As to conditions: CA4, 48 h. The method in brief: as §1
For assay [6], the system named is Candida albicans. Briefly: Antifungal activity against Candida albicans CA127 after 48 hrs by broth microdilution method. As to conditions: CA127, 48 h. The method in brief: as §1
The subject of assay [7] is Candida albicans. Description: Antifungal activity against Candida albicans CA2 after 48 hrs by broth microdilution method. As to conditions: CA2, 48 h. Summed up:
as §1

Assay [8] concerns Candida albicans. Briefly: Antifungal activity against Candida albicans CA138 after 48 hrs by broth microdilution method. The note with it: CA138, 48 h. Summed up:
as §1

For assay [9], the system named is Candida albicans. Briefly: Antifungal activity against Candida albicans CA3 after 48 hrs by broth microdilution method. The note with it: CA3, 48 h. The method in brief: as §1
Assay [10] has as its system Candida albicans. Description: Antifungal activity against Candida albicans ATCC 10231 by broth microdilution method. The method in brief:
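CLSI M27-A2 broth microdilution in RPMI 1640 buffered to pH 7.0 with 0.165 M MOPS. Final inoculum 0.5 x 10^3 to 2.5 x 10^3 cells/ml, incubated 35°C for 48 h. Growth read as OD490 with background subtracted. MIC taken as the lowest drug concentration giving 80% growth reduction versus drug-free control. Run in triplicate.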

In assay [11] the test system is Candida albicans. Description: Antifungal activity against Candida albicans CA1 after 48 hrs by broth microdilution method. As to conditions: CA1, 48 h. Summed up:
as §1

In brackets after ≈: the same amount, converted by molar mass.

These results are taken from ChEMBL document CHEMBL1629670, “In vitro activities of retigeric acid B alone and in combination with azole antifungal agents against Candida albicans” (2009).

As for `OC(Cn1cncn1)(Cn1cncn1)c1ccc(F)cc1F` [FLUCONAZOLE], the minimal inhibitory concentration (MIC) was determined as 64 µg/mL (≈ 209 µM) in assay [1]; 128 µg/mL (≈ 418 µM) in assay [2]; 256 µg/mL (≈ 836 µM) in assay [3]; 0.5 µg/mL (≈ 1.63 µM) in assay [4]; 1 µg/mL (≈ 3.27 µM) in assay [5]; 1 µg/mL (≈ 3.27 µM) in assay [6]. For the same compound, the MIC in [7] was found to be 0.5 µg/mL (≈ 1.63 µM); in assay [8], 128 µg/mL (≈ 418 µM); in assay [9], 0.25 µg/mL (≈ 0.816 µM); in [10], 0.5 µg/mL (≈ 1.63 µM); in assay [11] it was 0.25 µg/mL (≈ 0.816 µM).
Consider `CCC(C)n1ncn(-c2ccc(N3CCN(c4ccc(OCC5COC(Cn6cncn6)(c6ccc(Cl)cc6Cl)O5)cc4)CC3)cc2)c1=O` (stereo unspecified) [ITRACONAZOLE], for which the minimal inhibitory concentration (MIC) in [1] amounted to 16 µg/mL (≈ 22.7 µM); in assay [2], 32 µg/mL (≈ 45.3 µM); in assay [3] it was 128 µg/mL (≈ 181 µM); in assay [4], 0.031 µg/mL (≈ 0.0439 µM); in assay [5] it was 0.031 µg/mL (≈ 0.0439 µM); in assay [6], 0.016 µg/mL (≈ 0.0227 µM). The minimum inhibitory concentration (MIC) worked out at 0.125 µg/mL (≈ 0.177 µM) in assay [7], 64 µg/mL (≈ 90.7 µM) in [8], 0.031 µg/mL (≈ 0.0439 µM) in assay [9] and 0.125 µg/mL (≈ 0.177 µM) in assay [11].
